Assay results reported in ChEMBL document CHEMBL4308843, “Identification of ABX-1431, a Selective Inhibitor of Monoacylglycerol Lipase and Clinical Candidate for Treatment of Neurological Disorders” (J Med Chem, 2018).
Active and inactive are the calls of the source. No cut-off for these calls is given here.

Experiments:
[1] = Half life in Sprague-Dawley rat at 1 mg/kg, iv by LC-MS analysis; type: ADME, organism-based; settings: in vivo
How it was run: (§1)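 Rats (n = 3 per route) were dosed at 1 mg/kg iv (70% PEG400 in HPBCD/saline) or 5 mg/kg po (70% PEG400 in 0.5% CMC/saline), fasted overnight to 4 h post-dose. Jugular-catheter blood (~100 µL) was sampled to 24 h into 400 µL acetonitrile to stop esterases. Samples were quantified by HPLC-MS/MS, with noncompartmental analysis.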

[2] = Half life in Beagle dog at 1 mg/kg, iv by LC-MS analysis; type: ADME, organism-based, Canis lupus familiaris; settings: in vivo
How it was run: (§2)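 Male beagle dogs (n = 3 per route), 10–12 months old, were dosed at 1 mg/kg iv or po in PEG400/ethanol/PBS (7/2/1), fasted overnight to 2 h post-dose. Peripheral venous blood was sampled to 24 h into K2EDTA and plasma frozen at −80 °C. Plasma was quantified by HPLC-MS/MS, with noncompartmental analysis.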

[3] = target: T1, Monoacylglycerol lipase ABHD6 (Rattus norvegicus) (UniProt Q5XI64); experiment: Inhibition of ABHD6 in rat brain membrane homogenates at 0.001 to 10 uM preincubated for 30 mins followed by FP-Rh addition after 30 mins by gel-based ABPP assay; type: cell membranes
T1 sequence (whole entry): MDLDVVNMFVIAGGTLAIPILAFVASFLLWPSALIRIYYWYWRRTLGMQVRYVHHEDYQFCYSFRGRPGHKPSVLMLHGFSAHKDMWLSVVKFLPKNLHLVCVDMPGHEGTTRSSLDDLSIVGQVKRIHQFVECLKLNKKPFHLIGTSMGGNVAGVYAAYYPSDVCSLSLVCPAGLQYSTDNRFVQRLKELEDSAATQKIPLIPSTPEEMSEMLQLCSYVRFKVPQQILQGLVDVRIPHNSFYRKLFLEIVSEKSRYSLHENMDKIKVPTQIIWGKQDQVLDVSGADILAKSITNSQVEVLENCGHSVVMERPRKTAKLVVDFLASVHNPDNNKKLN

Cytochrome P450 3A5 = Cytochrome P450 3A5 (Homo sapiens, UniProt P20815); experiment: Inhibition of recombinant human CYP3A5; type: ADME
Mus musculus [4] = experiment: In vivo inhibition of ABHD6 in ICR mouse brain at 25 mg/kg, po measured at 4 hrs post dose in presence of FP-Rh probe by gel-based ABPP assay; type: functional, organism-based
Rattus norvegicus = experiment: Antinociceptive activity in Sprague-Dawley rat assessed as reduction in formalin-evoked paw licking duration at 3 mg/kg, po administered 4 hrs prior to formalin challenge and measured between 0 to 15 mins post formalin challenge; type: functional, organism-based
[5] = Oral bioavailability in Beagle dog at 1 mg/kg by LC-MS analysis; type: ADME, organism-based, Canis lupus familiaris; settings: in vivo; how it was run: as §2
[6] = Inhibition of BCRP (unknown origin) at 10 uM; type: ADME; settings: human
[7] = target: T2, Solute carrier family 22 member 2 (Homo sapiens, UniProt O15244); experiment: Inhibition of OCT2 (unknown origin) at 10 uM; type: ADME
T2 sequence (O15244 whole entry): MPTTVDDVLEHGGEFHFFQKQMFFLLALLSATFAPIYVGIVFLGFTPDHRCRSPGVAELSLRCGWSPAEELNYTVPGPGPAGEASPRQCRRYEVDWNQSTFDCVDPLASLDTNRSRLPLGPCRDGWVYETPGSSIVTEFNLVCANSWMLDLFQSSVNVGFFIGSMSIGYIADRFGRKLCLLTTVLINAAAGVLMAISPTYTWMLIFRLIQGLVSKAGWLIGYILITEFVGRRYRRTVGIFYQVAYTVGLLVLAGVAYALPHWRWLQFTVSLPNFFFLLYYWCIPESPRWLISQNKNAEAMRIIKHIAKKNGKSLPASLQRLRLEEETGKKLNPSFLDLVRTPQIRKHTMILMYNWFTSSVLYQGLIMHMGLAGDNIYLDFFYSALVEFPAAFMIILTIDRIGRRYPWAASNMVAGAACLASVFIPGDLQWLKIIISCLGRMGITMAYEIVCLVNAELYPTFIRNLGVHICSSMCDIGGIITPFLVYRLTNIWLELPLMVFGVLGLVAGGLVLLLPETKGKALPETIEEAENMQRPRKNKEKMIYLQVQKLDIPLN

[8] = target: T3, Monoglyceride lipase (Mus musculus) (UniProt O35678); experiment: Inhibition of MGLL in mouse brain membrane homogenates at 0.001 to 10 uM preincubated for 30 mins followed by FP-Rh addition after 30 mins by gel-based ABPP assay; type: cell membranes
T3 sequence (whole entry): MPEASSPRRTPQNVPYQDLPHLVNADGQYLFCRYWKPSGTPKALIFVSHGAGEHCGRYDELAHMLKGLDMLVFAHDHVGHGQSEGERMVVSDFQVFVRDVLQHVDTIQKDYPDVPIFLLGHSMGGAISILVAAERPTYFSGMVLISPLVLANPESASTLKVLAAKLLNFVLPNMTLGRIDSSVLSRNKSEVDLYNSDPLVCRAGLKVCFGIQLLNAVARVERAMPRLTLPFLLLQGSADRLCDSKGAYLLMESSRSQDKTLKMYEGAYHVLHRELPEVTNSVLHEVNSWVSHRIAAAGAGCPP
How it was run: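 Brain membrane homogenates (1 mg/mL protein) were preincubated with 0.001-10 µM inhibitor or DMSO for 30 min at 37°C, then labelled with 1 µM FP-Rh for 30 min at 25°C. Reactions were quenched in SDS-PAGE loading buffer, run on 10% gels and scanned in-gel. MGLL band intensities were normalised to DMSO (100%).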

[9] = Volume of distribution at steady state in Sprague-Dawley rat at 1 mg/kg, iv or 5 mg/kg, po by LC-MS analysis; type: ADME, organism-based; settings: in vivo, read-out: Vdss; how it was run: as §1
Cytochrome P450 2C19 = Cytochrome P450 2C19 (Homo sapiens, UniProt P33261); experiment: Inhibition of recombinant human CYP2C19; type: ADME
Cytochrome P450 2C9 = Cytochrome P450 2C9 (Homo sapiens, UniProt P11712); experiment: Inhibition of recombinant human CYP2C9; type: ADME
Mus musculus [10] = experiment: In vivo inhibition of CES1c in po dosed ICR mouse brain measured 4 hrs post dose in presence of FP-Rh probe by gel-based ABPP assay; type: functional
How it was run: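 Male ICR mice, 6–12 weeks old, given single oral doses (0.5–32 mg/kg, n = 3) in PEG400:ethanol:PBS (7/2/1 v/v/v) at 5 mL/kg. Brains were removed 4 h later and one hemisphere processed for gel-based ABPP. Proteome was labeled with FP-Rh (1 µM, 30 min) and read by in-gel fluorescence relative to vehicle.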

Sequence of Cytochrome P450 2C19 (P33261 whole entry): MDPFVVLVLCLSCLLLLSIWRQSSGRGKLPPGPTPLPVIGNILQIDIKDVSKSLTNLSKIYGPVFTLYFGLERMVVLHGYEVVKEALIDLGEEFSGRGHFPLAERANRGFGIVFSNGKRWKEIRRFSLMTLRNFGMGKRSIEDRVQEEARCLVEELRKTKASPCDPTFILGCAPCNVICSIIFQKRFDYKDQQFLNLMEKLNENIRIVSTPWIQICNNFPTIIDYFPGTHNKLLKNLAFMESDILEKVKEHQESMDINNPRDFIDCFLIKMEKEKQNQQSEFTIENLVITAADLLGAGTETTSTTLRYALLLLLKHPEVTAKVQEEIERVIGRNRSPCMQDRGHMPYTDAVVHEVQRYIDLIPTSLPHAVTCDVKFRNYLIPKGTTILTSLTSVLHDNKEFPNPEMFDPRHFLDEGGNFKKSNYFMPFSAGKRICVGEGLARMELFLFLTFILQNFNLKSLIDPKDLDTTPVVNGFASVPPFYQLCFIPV
Sequence of Cytochrome P450 2C9 (P11712 whole entry): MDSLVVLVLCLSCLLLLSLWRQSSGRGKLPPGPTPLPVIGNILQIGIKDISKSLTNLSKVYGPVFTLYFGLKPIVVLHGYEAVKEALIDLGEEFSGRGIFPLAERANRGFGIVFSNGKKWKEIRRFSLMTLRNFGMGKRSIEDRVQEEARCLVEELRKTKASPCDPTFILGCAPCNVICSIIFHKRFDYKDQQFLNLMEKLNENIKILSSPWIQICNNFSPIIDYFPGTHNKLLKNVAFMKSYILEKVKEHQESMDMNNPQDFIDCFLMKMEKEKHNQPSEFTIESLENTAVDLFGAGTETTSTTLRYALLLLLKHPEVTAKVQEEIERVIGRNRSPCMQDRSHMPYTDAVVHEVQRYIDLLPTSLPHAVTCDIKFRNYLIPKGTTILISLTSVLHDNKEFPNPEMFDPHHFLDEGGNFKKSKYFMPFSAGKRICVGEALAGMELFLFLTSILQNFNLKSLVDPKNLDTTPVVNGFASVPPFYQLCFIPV
Sequence of Cytochrome P450 3A5 (P20815 whole entry): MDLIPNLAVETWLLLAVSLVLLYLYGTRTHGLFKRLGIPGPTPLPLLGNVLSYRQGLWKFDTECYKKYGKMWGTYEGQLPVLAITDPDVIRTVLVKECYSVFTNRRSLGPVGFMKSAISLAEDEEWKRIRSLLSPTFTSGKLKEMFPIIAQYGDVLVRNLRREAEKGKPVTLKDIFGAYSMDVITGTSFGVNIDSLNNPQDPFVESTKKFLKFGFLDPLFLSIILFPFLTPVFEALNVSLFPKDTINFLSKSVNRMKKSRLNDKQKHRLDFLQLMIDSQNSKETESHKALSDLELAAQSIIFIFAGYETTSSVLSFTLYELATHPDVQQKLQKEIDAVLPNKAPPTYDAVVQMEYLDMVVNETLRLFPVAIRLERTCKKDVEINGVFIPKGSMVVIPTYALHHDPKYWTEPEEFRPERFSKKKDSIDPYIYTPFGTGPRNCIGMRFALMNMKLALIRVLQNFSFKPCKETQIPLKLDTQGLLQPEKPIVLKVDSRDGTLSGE

O=C(OC(C(F)(F)F)C(F)(F)F)N1CCN(Cc2ccc(C(F)(F)F)cc2N2CCCC2)CC1 [ELCUBRAGISTAT]
half-life [1]: 216 min | half-life [2]: 366 min | inhibition [3]: Active | IC50 (Cytochrome P450 3A5): > 50 µM | inhibition (Mus musculus [4]): Active | Activity (Rattus norvegicus): Active | bioavailability [5]: 57% | inhibition (INH) [6]: Not Active | inhibition (INH) [7]: Not Active | inhibition [8]: Active | Vd [9]: 3.2 L/kg | IC50 (Cytochrome P450 2C19): > 50 µM | IC50 (Cytochrome P450 2C9): > 50 µM | ED50 (Mus musculus [10]): 32 mg/kg
